Values after ≈ are worked out from the molar mass of the structure shown.
Legend:
[1] = system: Mycobacterium tuberculosis; experiment: Antitubercular activity against Mycobacterium tuberculosis H37Rv incubated for 7 days by microplate alamar blue assay; type: functional; details: 168 h, time 7 day
Procedure, shortened: (§1)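 MIC determined by microplate alamar blue assay (MABA) following a published protocol.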

[2] = MRT (0 to infinity) in Balb/c mouse at 25 mg/kg, po by LC-MS/MS analysis; type: ADME, organism-based; details: in vivo
Procedure, shortened: (§2)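 Female BALB/c mice (20–25 g), five per route. Oral dose 25 mg/kg in 0.5% carboxymethyl cellulose; i.v. dose 2.5 mg/kg in 10% DMSO/physiological saline. Blood sampled 5 min–72 h after p.o. and 2 min–48 h after i.v. Analyte quantified by LC/MS/MS (ESI positive, C18, isocratic methanol/water). Parameters from non-compartmental analysis.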

[3] = AUC (0 to t) in Balb/c mouse at 25 mg/kg, po by LC-MS/MS analysis; type: ADME, organism-based; set-up: dose 25 mg/kg; details: in vivo; procedure, shortened: as §2
[4] = Terminal half life in Balb/c mouse at 2.5 mg/kg, iv by LC-MS/MS analysis; type: ADME, organism-based; details: in vivo, read-out: beta t1/2 (converted)
Procedure, shortened: (§3)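 Female BALB/c mice, 20-25 g, five per route. Dosed 25 mg/kg p.o. in 0.5% carboxymethyl cellulose or 2.5 mg/kg i.v. in 10% DMSO/saline. Blood sampled 5 min-72 h (p.o.) or 2 min-48 h (i.v.), quantified by LC/MS/MS with ESI+. Parameters by non-compartmental analysis; F = (AUCpo×dose_iv)/(AUCiv×dose_po)×100%.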

[5] = Mutagenicity in Salmonella typhimurium TA98 up to 1000 ug measured after 48 to 72 hrs in presence of S9 fraction by Ames test; type: toxicity, subcellular; details: salmonella enterica subsp. enterica serovar typhimurium, dose <=1000 µg, time 48-72 hrs
Procedure, shortened: (§4)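 Mini-Ames, plate incorporation in 6-well format. Bacteria, compound (DMSO vehicle, top 1000 µg/well), and 10% S9 mix or PBS were mixed into molten agar at 45°C and poured over minimal agar, then incubated 37°C for 48-72 h. Revertants were counted manually and the background lawn inspected. A result is positive at ≥2-fold the mean vehicle revertants with a dose-related increase.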

[6] = Toxicity in CD-1 mouse assessed as increase in bone marrow micronucleus formation up to 2000 mg/kg, po administered daily via gavage for 2 days measured measured 18 to 24 hrs post last dose by microscopic analysis; type: organism-based; details: in vivo, 48 h, time 2 day
Procedure, shortened: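 Male CD-1 (ICR) mice, 28.3-33.3 g, 3 per group. Oral gavage on 2 consecutive days, 24 h apart, at 100-2000 mg/kg; 500, 1000 and 2000 mg/kg analysed. Bone marrow harvested 18-24 h after last dose and scored microscopically for micronucleus frequency and PCE/total erythrocytes.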

[7] = Cmax in Balb/c mouse at 2.5 mg/kg, iv by LC-MS/MS analysis; type: ADME, organism-based; set-up: route intravenous, dose 2.5 mg/kg; details: in vivo; procedure, shortened: as §2
[8] = Inhibition of human CaV alpha1c/alpha2/delta/beta2a expressed in HEK293 cells measured after 60 mins by fluo-4 AM dye based fluorescence assay; type: cell-based; details: HEK293, 1 h
Procedure, shortened: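 HEK-293 cells stably expressing human Cav1.2 (α1c, α2/δ, β2a) plus Kir2.3, seeded 1.2×10^4/well overnight in 1% FBS medium. Loaded with fluo-4 AM (4 μM), probenecid (5 mM) and brilliant black (1 mM) in 2× dye solution, 60 min at 37 °C. Ten concentrations from 1.52 to 30000 nM, duplicate, read on FLIPR (ex 470-495, em 515-575 nm). Inhibition normalised to KCl EC80 and solvent control; IC50 fitted.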

[9] = AUC (0 to t) in Balb/c mouse at 2.5 mg/kg, iv by LC-MS/MS analysis; type: ADME, organism-based; set-up: dose 2.5 mg/kg; details: in vivo; procedure, shortened: as §2
[10] = Tmax in Balb/c mouse at 25 mg/kg, po by LC-MS/MS analysis; type: ADME, organism-based; details: in vivo; procedure, shortened: as §3
[11] = MRT (0 to t) in Balb/c mouse at 2.5 mg/kg, iv by LC-MS/MS analysis; type: ADME, organism-based; details: in vivo; procedure, shortened: as §2
[12] = Inhibition of mitochondrial protein synthesis in rat H9c2 cells measured after 5 days by ELISA; type: cell-based; details: H9c2, 120 h
Procedure, shortened: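 H9C2 cells in DMEM with 10% FBS, seeded 1500/well. After 18 h, compound added at final 0.03–200 μM (3-fold series), then 5 days at 37 °C, 5% CO2; 0.5% DMSO negative control. MPS inhibition read by MitoBiogenesis In-Cell ELISA; IC50 calculated.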

[13] = target: T1, Amine oxidase [flavin-containing] B (Homo sapiens, UniProt P27338); experiment: Inhibition of recombinant human MAOB expressed in baculovirus infected insect cells using kynuramine as substrate measured after 20 mins by LC-MS/MS analysis
T1 sequence (P27338 whole entry): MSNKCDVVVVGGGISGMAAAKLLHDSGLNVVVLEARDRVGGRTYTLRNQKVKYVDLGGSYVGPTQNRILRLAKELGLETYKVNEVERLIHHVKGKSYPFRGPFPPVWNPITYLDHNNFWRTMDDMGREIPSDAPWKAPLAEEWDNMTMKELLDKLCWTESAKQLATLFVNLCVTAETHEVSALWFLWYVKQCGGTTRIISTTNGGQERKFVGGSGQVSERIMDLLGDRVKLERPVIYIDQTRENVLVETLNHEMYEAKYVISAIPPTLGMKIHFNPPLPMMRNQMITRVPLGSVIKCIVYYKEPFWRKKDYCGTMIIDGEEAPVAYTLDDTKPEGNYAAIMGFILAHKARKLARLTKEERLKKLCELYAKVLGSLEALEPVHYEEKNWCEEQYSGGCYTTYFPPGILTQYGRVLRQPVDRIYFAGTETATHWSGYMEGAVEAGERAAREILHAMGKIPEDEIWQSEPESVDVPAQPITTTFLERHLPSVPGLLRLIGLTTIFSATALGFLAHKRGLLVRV
Procedure, shortened: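 Recombinant human MAO-A or MAO-B (50 μg/mL) in 100 mM potassium phosphate pH 7.4 with 5 mM MgCl2. Kynuramine substrate at 50 μM (MAO-A) or 25 μM (MAO-B). […] 4-Hydroxyquinoline formation measured by LC-MS/MS versus vehicle; IC50 derived.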

[14] = system: Mycobacterium tuberculosis; experiment: Antitubercular activity against Mycobacterium tuberculosis isolate 12525 incubated for 7 days by microplate alamar blue assay; type: functional; details: isolate 12525, 168 h, time 7 day; procedure, shortened: as §1
[15] = Cmax in Balb/c mouse at 25 mg/kg, po by LC-MS/MS analysis; type: ADME, organism-based; set-up: route oral, dose 25 mg/kg; details: in vivo; procedure, shortened: as §2
[16] = Mutagenicity in Salmonella typhimurium TA98 up to 1000 ug measured after 48 to 72 hrs in absence of S9 fraction by Ames test; type: toxicity; details: salmonella enterica subsp. enterica serovar typhimurium, dose <=1000 µg, time 48-72 hrs; procedure, shortened: as §4

SMILES	MIC ([1]; Mycobacterium tuberculosis, H37Rv, read-out: MIC)	MRT inf [2]	AUC(0-t) [3]	half-life [4]	Activity [5]	Activity [6]	Cmax [7]	IC50 [8]	AUC(0-t) [9]	Tmax [10]	MRT last [11]	IC50 [12]	IC50 [13]	MIC [14]	Cmax [15]	Activity [16]	MIC [1]
CC(=O)NC[C@@H]1OC(=O)N2c3cc(F)c(N4CC[S+]([O-])CC4)cc3OC[C@@H]12	0.44 µg/mL (≈ 1.11 µM)	10.8 h	8750 ng·h/mL	229 min	Non-Toxic	Non-Toxic	115 ng/mL	> 30 µM	443 ng·h/mL	30 min	3.52 h	60.6 µM	> 100 µM	0.46 µg/mL (≈ 1.16 µM)	1520 ng/mL	Non-Toxic	–
CC(=O)NC[C@@H]1OC(=O)N2c3cc(F)c(N4CCSCC4)cc3OC[C@@H]12	–	15.2 h	6480 ng·h/mL	55.4 min	Non-Toxic	Non-Toxic	4200 ng/mL	> 30 µM	1160 ng·h/mL	15 min	0.54 h	> 100 µM	3.2 µM	0.03 µg/mL (≈ 0.0787 µM)	3000 ng/mL	Non-Toxic	0.03 µg/mL (≈ 0.0787 µM)

From ChEMBL document CHEMBL4725282, “Discovery of a Conformationally Constrained Oxazolidinone with Improved Safety and Efficacy Profiles for the Treatment of Multidrug-Resistant Tuberculosis” (J Med Chem, 2020)
